Test results taken from ChEMBL document CHEMBL1137008, “Cancer preventive agents 9. Betulinic acid derivatives as potent cancer chemopreventive agents” (Bioorg Med Chem Lett, 2009).

Key:
[1] = Cytotoxicity against human Raji cells assessed as cell viability at 1000 molar ratio after 48 hrs by trypan blue staining method; assay type: cell-based; details: read-out: Activity
Method in brief: (§1)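 Raji cells (EBV genome-carrying, Burkitt's lymphoma) grown in RPMI-1640 with 10% FBS; incubated 48 h at 37 °C with 4 mM n-butyric acid, 32 pM TPA and test compound in DMSO at stated compound/TPA molar ratio; viability determined by Trypan blue staining.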

[2] = Cytotoxicity against human Raji cells assessed as cell viability at 500 molar ratio after 48 hrs by trypan blue staining method; assay type: cell-based; details: read-out: Activity; method in brief: as §1
[3] = Cytotoxicity against human Raji cells assessed as cell viability at 100 molar ratio after 48 hrs by trypan blue staining method; assay type: cell-based; details: read-out: Activity; method in brief: as §1
[4] = Cytotoxicity against human Raji cells assessed as cell viability at 10 molar ratio after 48 hrs by trypan blue staining method; assay type: cell-based; details: read-out: Activity; method in brief: as §1
Raji [5] = test: Inhibition of TPA-induced EBV-early antigen activation in human Raji cells assessed as EA induction at 1000 molar ratio after 48 hrs relative to TPA; assay type: cell-based; design: scale not given: the % may be the effect or the level left; details: human gammaherpesvirus 4
Method in brief: (§2)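 Raji cells (virus non-producer, spontaneous EA activation <0.1%) incubated 48 h at 37 °C with 4 mM n-butyric acid plus 32 pM TPA and compound in DMSO; smears stained by indirect immunofluorescence with NPC patient EBV-EA-positive serum, ≥500 cells counted; EA-positive cells expressed relative to butyrate+TPA control (100%); triplicates; IC50 as mol ratio to 32 pmol TPA.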

Raji [6] = test: Inhibition of TPA-induced EBV-early antigen activation in human Raji cells assessed as EA induction at 500 molar ratio after 48 hrs relative to TPA; assay type: cell-based; design: scale not given: the % may be the effect or the level left; details: human gammaherpesvirus 4; method in brief: as §2
Raji [7] = test: Inhibition of TPA-induced EBV-early antigen activation in human Raji cells assessed as EA induction at 100 molar ratio after 48 hrs relative to TPA; assay type: cell-based; design: scale not given: the % may be the effect or the level left; details: human gammaherpesvirus 4; method in brief: as §2
Raji [8] = test: Inhibition of TPA-induced EBV-early antigen activation in human Raji cells assessed as EA induction at 10 molar ratio after 48 hrs relative to TPA; assay type: cell-based; design: scale not given: the % may be the effect or the level left; details: human gammaherpesvirus 4; method in brief: as §2
[9] = Inhibition of TPA-induced EBV-early antigen activation in human Raji cells assessed as EA induction after 48 hrs relative to TPA; assay type: cell-based, human gammaherpesvirus 4; method in brief: as §2

Row | Compound | viability at 48 h, 1000 molar ratio [1] [%] | viability at 48 h, 500 molar ratio [2] [%] | viability at 48 h, 100 molar ratio [3] [%] | viability at 48 h, 10 molar ratio [4] [%] | Activity (Raji [5]) [%] | Activity (Raji [6]) [%] | Activity (Raji [7]) [%] | Activity (Raji [8]) [%] | IC50 [9] [molar ratio]
1 | C=C(C)[C@@H]1CC[C@]2(C(=O)O)CC[C@]3(C)[C@H](CC[C@@H]4[C@@]5(C)CC[C@H](OC(=O)C[C@H](C)C(=O)O)C(C)(C)[C@@H]5CC[C@]43C)[C@@H]12 | 60 | > 80 | > 80 | > 80 | 0 | 31.5 | 71 | 94.2 | 308
2 | C=C(C)[C@@H]1CC[C@]2(C(=O)O)CC[C@]3(C)[C@H](CC[C@@H]4[C@@]5(C)C[C@H](O)C(C)(C)[C@@H]5CC[C@]43C)[C@@H]12 | 60 | > 80 | > 80 | > 80 | 14.2 | 39.2 | 79 | 100 | 475
3 | C=C(C)[C@@H]1CC[C@]2(C(=O)O)CC[C@]3(C)[C@H](CC[C@@H]4[C@@]5(C)[C@@H](C(=O)O)[C@H](OC(=O)CC(C)(C)C(=O)O)C(C)(C)[C@@H]5CC[C@]43C)[C@@H]12 | 60 | > 80 | > 80 | > 80 | 5.1 | 35 | 72 | 93.8 | 349
4 | C=C(C)[C@@H]1CC[C@]2(C(=O)O)CC[C@]3(C)[C@H](CC[C@@H]4[C@@]5(C)[C@@H](C(=O)O)[C@H](O)C(C)(C)[C@@H]5CC[C@]43C)[C@@H]12 [CEANOTHIC ACID] | 60 | > 80 | > 80 | > 80 | 8.5 | 35.7 | 72.1 | 100 | 400
5 | C=C(C)[C@@H]1CC[C@]2(C(=O)O)CC[C@]3(C)[C@H](CC[C@@H]4[C@@]5(C)CC[C@H](OC(=O)CCCCCCC/C=C\CCCCCCCC)C(C)(C)[C@@H]5CC[C@]43C)[C@@H]12 | 60 | > 80 | > 80 | > 80 | 4.8 | 33.7 | 72.4 | 92.5 | 344
6 | C=C(C)[C@@H]1CC[C@]2(C(=O)O)CC[C@]3(C)[C@H](CC[C@@H]4[C@@]5(C)CC[C@H](OC(=O)C=C(C)C)C(C)(C)[C@@H]5CC[C@]43C)[C@@H]12 | 70 | > 80 | > 80 | > 80 | 0 | 23.5 | 62.5 | 88.7 | 285
7 | C=C(C)[C@@H]1CC[C@]2(C(=O)O)CC[C@]3(C)[C@H](CC[C@@H]4[C@@]5(C)CC[C@H](OC(=O)CC/C=C\C/C=C\C/C=C\C/C=C\C/C=C\C/C=C\CC)C(C)(C)[C@@H]5CC[C@]43C)[C@@H]12 | 60 | > 80 | > 80 | > 80 | 17 | 53.8 | 83.2 | 100 | 546
8 | C=C(C)[C@@H]1CC[C@]2(C(=O)O)CC[C@]3(C)[C@H](CC[C@@H]4[C@@]5(C)C[C@H](OC(=O)CC(C)(C)C(=O)O)C(C)(C)[C@@H]5CC[C@]43C)[C@@H]12 | 60 | > 80 | > 80 | > 80 | 5.7 | 35.6 | 73.1 | 95.3 | 352
9 | C=C(C)[C@@H]1CC[C@]2(C(=O)O)CC[C@]3(C)[C@H](CC[C@@H]4[C@@]5(C)CC[C@H](OC(=O)C[C@@H](C)C(=O)O)C(C)(C)[C@@H]5CC[C@]43C)[C@@H]12 | 60 | > 80 | > 80 | > 80 | 0 | 31.8 | 71.2 | 94.7 | 309
10 | C=C(C)[C@@H]1CC[C@]2(C(=O)O)CC[C@]3(C)[C@H](CC[C@@H]4[C@@]5(C)CC[C@H](OC(=O)CC(C)(C)C(=O)O)C(C)(C)[C@@H]5CC[C@]43C)[C@@H]12 [BEVIRIMAT] | 60 | > 80 | > 80 | > 80 | 6.1 | 36.1 | 74.2 | – | 396
11 | C=C(C)[C@@H]1CC[C@]2(C(=O)O)CC[C@]3(C)[C@H](CC[C@@H]4[C@@]5(C)CC[C@H](OC(=O)CCC/C=C\C/C=C\C/C=C\C/C=C\C/C=C\CC)C(C)(C)[C@@H]5CC[C@]43C)[C@@H]12 | 60 | > 80 | > 80 | > 80 | 15.3 | 50.4 | 80.1 | 100 | 523
12 | C=C(C)[C@@H]1CC[C@]2(C(=O)O)CC[C@]3(C)[C@H](CC[C@@H]4[C@@]5(C)CC(=O)C(C)(C)[C@@H]5CC[C@]43C)[C@@H]12 | 60 | > 80 | > 80 | > 80 | 10.1 | 36.4 | 74.3 | 100 | 442
13 | C=C(C)[C@@H]1CC[C@]2(C(=O)O)CC[C@]3(C)[C@H](CC[C@@H]4[C@@]5(C)CC[C@H](OC(=O)CCC/C=C\C/C=C\C/C=C\C/C=C\CCCCC)C(C)(C)[C@@H]5CC[C@]43C)[C@@H]12 | 60 | > 80 | > 80 | > 80 | 12.3 | 46.1 | 79 | 100 | 482
14 | C=C(C)[C@@H]1CC[C@]2(C(=O)O)CC[C@]3(C)[C@H](CC[C@@H]4[C@@]5(C)CC[C@H](OC(=O)CCCCCCC/C=C\C/C=C\CCCCC)C(C)(C)[C@@H]5CC[C@]43C)[C@@H]12 | 60 | > 80 | > 80 | > 80 | 7.3 | 37.9 | 75.9 | 94.8 | 390
15 | C=C(C)[C@@H]1CC[C@]2(C(=O)O)CC[C@]3(C)[C@H](CC[C@@H]4[C@@]5(C)CC[C@H](O)C(C)(C)[C@@H]5CC[C@]43C)[C@@H]12 [BETULINIC ACID] | 60 | > 80 | > 80 | > 80 | 7.9 | 37.2 | 75.1 | 100 | 403
16 | COc1cc(/C=C/C(=O)CC(=O)/C=C/c2ccc(O)c(OC)c2)ccc1O [CURCUMIN] | 60 | > 80 | > 80 | > 80 | 0 | 22.8 | 81.7 | 100 | 341
17 | C=C(C)[C@@H]1CC[C@]2(C(=O)O)CC[C@]3(C)[C@H](CC[C@@H]4[C@@]5(C)CC[C@H](OC(=O)C[C@H](C)CO)C(C)(C)[C@@H]5CC[C@]43C)[C@@H]12 | 70 | > 80 | > 80 | > 80 | 0 | 29.3 | 70.1 | 93.1 | 303
18 | C=C(C)[C@@H]1CC[C@]2(C(=O)O)CC[C@]3(C)[C@H](CC[C@@H]4[C@@]5(C)CC[C@H](OC(=O)CCCCCCC/C=C\C/C=C\C/C=C\CC)C(C)(C)[C@@H]5CC[C@]43C)[C@@H]12 | 60 | > 80 | > 80 | > 80 | 10.9 | 43.3 | 77.8 | 97 | 445
